The subject of series [1] is P. falciparum (D6). The series is described as follows: in vitro antimalarial activity, plasmodial LDH. Format: cell-based, Plasmodium falciparum. The settings on record: Plasmodium falciparum, D6, 72 h, read-out: P. falciparum (D6) IC50.
The subject of series [2] is SK-MEL, KB, BT-549, SK-OV-3, VERO and LLC-PK1 cells. Briefly: cytotoxicity, neutral red uptake assay. It is filed as cell-based, mammalian. As to conditions: highest test concentration 4760 ng/mL. The method, boiled down:
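Cells seeded at 25 000/well and allowed 24 h to reach confluence. Test compound was then added and incubated 48 h. Viable cells were counted by a modified neutral red uptake method. The panel was four human cancer lines and two noncancerous mammalian kidney lines. Doxorubicin served as positive control and DMSO as negative control.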

Series [3] relates to MRSA (ATCC33591). The series is described as follows: in vitro antibacterial activity. Format: cell-based, methicillin-resistant Staphylococcus aureus. The settings on record: Staphylococcus aureus, ATCC33591|MRSA, read-out: MIC, MRSA. In short, it runs like this:
(§1)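 Test compound serially diluted in 20% DMSO/saline and plated in duplicate, up to 20 μg/mL. Inoculum in cation-adjusted Mueller–Hinton broth, pH 7.3, set by OD630 to 5 × 10^5 CFU/mL. Incubated 16–20 h at 35 °C; 530 nm read before and after. IC50 is 50% growth inhibition; MIC is no detectable growth. MBC from clear wells subcultured on agar. Ciprofloxacin control.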

In series [4] the test system is A. fumigatus ATCC 90906. Briefly: in vitro antifungal activity. It is filed as cell-based, Aspergillus fumigatus. As to conditions: Aspergillus fumigatus; for IC50: ATCC90906, read-out: A. fumigatus IC50; for MFC: ATCC90906, read-out: A. fumigatus MFC; for MIC: ATCC90906, read-out: A. fumigatus MIC. In short, it runs like this:
(§2)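 Modified NCCLS broth method in Sabouraud dextrose. Inoculum set by OD630 to 1.5 × 10^3 CFU/mL. Test compound serially diluted in 20% DMSO/saline, duplicate wells, up to 20 μg/mL. Incubated 70–74 h at 35 °C; 530 nm read before and after. IC50 is 50% growth inhibition; MIC is no detectable growth. MFC from clear wells subcultured on agar. Amphotericin B control.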

Series [5] relates to P. falciparum (W2). The series is described as follows: in vitro antimalarial activity, plasmodial LDH. Format: cell-based, Plasmodium falciparum. As to conditions: Plasmodium falciparum, W2, 72 h, read-out: P. falciparum (W2) IC50, CQ-resistant W2 strain, 72 h. The method, boiled down:
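P. falciparum-infected erythrocytes (2% parasitemia, 2% hematocrit) in RPMI 1640 with 10% human serum and 60 μg/mL amikacin. Exposed to test compound dilutions for 72 h at 37 °C under 90% N2/5% O2/5% CO2. LDH measured with Malstat reagent (30 min, room temperature), then NBT/PES for 1 h in the dark, stopped with 5% acetic acid, read at 650 nm. IC50 from dose-response curves.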

Series [6] has as its system C. albicans ATCC90028. Briefly: in vitro antifungal activity. Format: cell-based, Candida albicans. The settings on record: Candida albicans; for IC50: ATCC90028, read-out: C. albicans IC50; for MFC: ATCC90028, read-out: C. albicans MFC; for MIC: ATCC90028, read-out: C. albicans MIC. The method, boiled down: as §2
The subject of series [7] is M. intracellulare (ATCC23068). The series is described as follows: in vitro antibacterial activity, modified alamarBlue procedure. The settings on record: Mycobacterium intracellulare; for IC50: ATCC23068, read-out: IC50 (concentration that affords 50% growth inhibition), M. intracellulare; for MBC: ATCC23068, read-out: MBC (minimum bactericidal concentration), M. intracellulare; for MIC: ATCC23068, read-out: MIC, M. intracellulare. It is filed as cell-based, Mycobacterium intracellulare. The method, boiled down: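 Modified alamarBlue microplate method. Test compound serially diluted in 20% DMSO/saline, duplicate wells, up to 20 μg/mL. Inoculum 2.0 × 10^6 CFU/mL in Middlebrook 7H9 with OADC, pH 7.3, containing 5% alamarBlue. Incubated 70–74 h at 37 °C, 10% CO2; fluorescence 544ex/590em read before and after. MIC: no blue-to-pink change. MBC by subculturing blue wells on agar. Ciprofloxacin control.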

Series [8] deals with L. donovani promastigotes. The series is described as follows: in vitro antileishmanial activity, alamarBlue assay. Format: cell-based, Leishmania donovani. The settings on record: Leishmania donovani, 48 h; for IC50: read-out: L. donovani IC50, promastigotes, 48 h; for IC90: read-out: L. donovani IC90, promastigotes, 48 h.
The test system of series [9] is SA (ATCC29213). The series is described as follows: in vitro antibacterial activity. It is filed as cell-based. The settings on record: Staphylococcus aureus; for IC50: ATCC29213, read-out: IC50 (concentration that affords 50% growth inhibition), SA; for MBC: ATCC29213, read-out: MBC (minimum bactericidal concentration), SA; for MIC: ATCC29213, read-out: MIC, SA. The method, boiled down:
as §1

Series [10] relates to C. neoformans ATCC90113. Briefly: in vitro antifungal activity. The settings on record: Cryptococcus neoformans; for IC50: ATCC90113, read-out: C. neoformans IC50; for MFC: ATCC90113, read-out: C. neoformans MFC; for MIC: ATCC90113, read-out: C. neoformans MIC. Format: cell-based, Cryptococcus neoformans. The method, boiled down:
as §2

Molecules are shown by their SMILES. Converted amounts (≈) assume the structure as drawn. Where only a bound is given, the exact number is not on record here.

For `CCCCCCCOc1c(OC)cc(NC(C)CCCNC(=O)C(N)Cc2ccccc2)c2nc(C(C)(C)C)ccc12` (stereo not drawn) [compound 112, 2-Amino-N-(4-(2-tert-butyl-5-(heptyloxy)-6-methoxyquinolin-8-ylamino)pentyl)-3-phenylpropanamide], the IC50 in series [1] was 3.2 µg/mL (≈ 5.55 µM); in series [4], > 20 µg/mL; in series [5], 2.2 µg/mL (≈ 3.81 µM); in [6], > 20 µg/mL; in series [7] it was > 20 µg/mL; in series [8], 20 µg/mL (≈ 34.7 µM). Moreover, the IC50 was found to be 4.06 µg/mL (≈ 7.04 µM) in series [9] and 4.56 µg/mL (≈ 7.91 µM) in series [10]. The “cytotoxicity CTX” value in series [2] was “NC (NC, not cytotoxic up to 4760 ng/mL (4.76 μg/mL))”. Further, the MIC in series [3] is 10 µg/mL (≈ 17.3 µM); in series [4], > 20 µg/mL; in [6] it was > 20 µg/mL; in [7], > 20 µg/mL; in series [9], 10 µg/mL (≈ 17.3 µM); in [10], 5 µg/mL (≈ 8.67 µM). For the same compound, the MFC in [4] is > 20 µg/mL; in series [6], > 20 µg/mL; in series [10], 5 µg/mL (≈ 8.67 µM). Moreover, the figures for the MBC in series [7] and in series [9] were > 20 µg/mL and 10 µg/mL (≈ 17.3 µM), respectively. In series [8], the 90% effect concentration (IC90) is 36 µg/mL (≈ 62.4 µM).

With `CCCCCCCOc1c(OC)cc(NC(C)CCCNC(=O)C(N)C(C)CC)c2nc(C(C)(C)C)ccc12` (stereo not drawn) [compound 114, 2-Amino-N-(4-(2-tert-butyl-5-(heptyloxy)-6-methoxyquinolin-8-ylamino)pentyl)-3-methylpentanamide], the IC50 was 4.5 µg/mL (≈ 8.29 µM) in series [1]; > 20 µg/mL in [4]; 2.9 µg/mL (≈ 5.34 µM) in series [5]; 14.2 µg/mL (≈ 26.2 µM) in series [6]; 5.63 µg/mL (≈ 10.4 µM) in series [7]; 3.8 µg/mL (≈ 7 µM) in [8]. For the same compound, the IC50 in series [9] is 2.19 µg/mL (≈ 4.03 µM); in [10], 1.07 µg/mL (≈ 1.97 µM). In series [2], the “cytotoxicity CTX” value is “NC (NC, not cytotoxic up to 4760 ng/mL (4.76 μg/mL))”. Also, the minimal inhibitory concentration (MIC) in [3] is 5 µg/mL (≈ 9.21 µM); in series [4] it was > 20 µg/mL; in series [6], > 20 µg/mL; in [7] it was 10 µg/mL (≈ 18.4 µM); in [9] it was 5 µg/mL (≈ 9.21 µM); in series [10], 2.5 µg/mL (≈ 4.61 µM). The minimum fungicidal concentration (MFC) in series [4] is > 20 µg/mL; in series [6], > 20 µg/mL; in series [10], 2.5 µg/mL (≈ 4.61 µM). For the same compound, the MBC in [7] is 20 µg/mL (≈ 36.8 µM); in series [9], 5 µg/mL (≈ 9.21 µM). Besides, the 90% effect concentration (IC90) in series [8] was 7 µg/mL (≈ 12.9 µM).

In the case of `CCCCCCCOc1c(OC)cc(NC(C)CCCNC(=O)C(N)Cc2cc3ccccc3[nH]2)c2nc(C(C)(C)C)ccc12` (stereo not drawn) [compound 115, 2-Amino-N-(4-(2-tert-butyl-5-(heptyloxy)-6-methoxyquinolin-8-ylamino)pentyl)-3-(1H-indol-2-yl)propanamide], the IC50 is 3.3 µg/mL (≈ 5.36 µM) in series [1]; > 20 µg/mL in series [4]; 2.8 µg/mL (≈ 4.55 µM) in series [5]; > 20 µg/mL in [6]; 8.74 µg/mL (≈ 14.2 µM) in series [7]; 19 µg/mL (≈ 30.9 µM) in series [8]. Moreover, the IC50 is 4.56 µg/mL (≈ 7.4 µM) in series [9] and 1.36 µg/mL (≈ 2.21 µM) in [10]. The “cytotoxicity CTX” value in series [2] is recorded as “NC (NC, not cytotoxic up to 4760 ng/mL (4.76 μg/mL))”. Besides, the MIC in series [3] is 5 µg/mL (≈ 8.12 µM); in series [4], > 20 µg/mL; in [6], > 20 µg/mL; in series [7], 10 µg/mL (≈ 16.2 µM); in [9], 10 µg/mL (≈ 16.2 µM); in series [10] it was 2.5 µg/mL (≈ 4.06 µM). The MFC in [4] is > 20 µg/mL; in series [6], > 20 µg/mL; in series [10], 2.5 µg/mL (≈ 4.06 µM). In addition, the MBC amounted to 20 µg/mL (≈ 32.5 µM) in series [7] and 10 µg/mL (≈ 16.2 µM) in [9]. In addition, the IC90 in [8] amounted to 32 µg/mL (≈ 52 µM).

The values are drawn from article PMC6045484 (ACS Omega, 2018).
